Assays:
[1] = Stock solution stability; format: physicochemical; conditions: stock solution in methanol; for Long-term stability of stock solution, time with no significant change: 5 °C
How it was run: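 Methanol stock solutions of the analyte (500 µg/mL) and its deuterated internal standard (100 µg/mL) were tested for short-term and long-term stability. Working solutions were made by dilution in methanol. Stock and working solutions were stored at 2–8 °C.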

[2] = tested on: PDE-5; conditions: cited from earlier work
[3] = format: in vivo, human
How it was run: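 Single oral 20 mg tablet dose, test vs reference formulation, given fasting to 24 healthy Indian subjects. The test compound was measured in plasma by LC-MS/MS with a deuterated internal standard. 200 µL plasma was extracted on Strata-X-C SPE and run on a Synergi Hydro-RP C18 column. Mobile phase was methanol:10 mM ammonium formate pH 4.0 (90:10) at 0.9 mL/min, with positive ESI MRM. Calibration range was 0.50–500 ng/mL, and non-compartmental PK was calculated.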

[4] = Stability of tadalafil in human plasma under storage and process conditions; format: in vitro ADME
[5] = Whole blood stability; format: in vitro ADME, human; conditions: 25 °C
[6] = cited from earlier work
[7] = 20 mg oral, fasting, 24 subjects

Long-term stability of stock solution, time with no significant change [1] | Short-term stability of stock solution, time remained stable ([1]; room temperature) | Intra subject variation of AUC 0-inf [3, 7] | Intra subject variation of AUC 0–168 h [3, 7] | Intra subject variation of Cmax [3, 7] | Cmax ([3]; male, human, plasma, po, 20 mg) | Tmax ([3]; male, human, plasma, po, 20 mg) | half-life ([3]; male, human, plasma, po, 20 mg) | Ratios of mean log-transformed Cmax, AUC0–168 h and AUC0-inf and their 90% confidence intervals ([3]; test vs reference, overall range, acceptance criterion 80%–125%) | Time found stable in plasma at room temperature ([4]; controlled blank plasma) | Time stable in extracted plasma samples, room temperature ([4]; extracted plasma samples) | Whole blood stability, time with no evidence of degradation [5] | SMILES | Selectivity for PDE-5 over other PDE isozymes [2] | Selectivity for PDE-5 over PDE-1–4 and PDE-7–10 [2] | Bioavailability [6] | Fraction of the metabolized drug excreted in the urine [6]
up to 10 days | up to 7 h |  |  |  |  |  |  |  |  |  |  | [2H]C([2H])([2H])N1CC(=O)N2[C@H](c3ccc4c(c3)OCO4)c3[nH]c4ccccc4c3C[C@@H]2C1=O [TAD-d3, tadalafil-d3] |  |  |  | 
 |  |  |  |  |  |  |  |  |  |  |  | CCCc1nn(C)c2c(=O)[nH]c(-c3cc(S(=O)(=O)N4CCN(C)CC4)ccc3OCC)nc12 [sildenafil] | 41 times |  |  | 
up to 10 days |  | 11.56 % CV | 10.09 % CV | 9.53 % CV | 396 ng/mL | ~2.37 h | 18.6 ± 2.47 h | 99.2% to 110.9 | up to 12 h | 12 h | up to 2 h | CN1CC(=O)N2[C@H](c3ccc4c(c3)OCO4)c3[nH]c4ccccc4c3C[C@@H]2C1=O [tadalafil] |  | 1000 times | approximately 80% | one third

From article PMC6104147 (Journal of Pharmaceutical Analysis, 2018)
